Experimental data as given in paper PMC10959575 (Journal of the American Society for Mass Spectrometry, 2023).

Legend:
[1] = biological target: α-syn/Cu^2+/CLR01 complex (Homo sapiens, UniProt P37840); test: ECD top-down FT-ICR MS of the α-syn/Cu2+/CLR01 complex; assay type: binding
Outline: (§1)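 ESI on a 15T FT-ICR instrument: spray 1–2 kV, capillary exit 100 V, deflector plate 200 V, funnel 90 V, skimmer 50 V. Complex ions isolated with a 5–20 m/z notch, then fragmented by ECD (bias 1 V, pulse 10–50 ms). Product spectra deconvoluted with S/N limit 2. c- and z-ions assigned at 5 ppm error, with ligand and metals as unlocalized modifications.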

[2] = biological target: α-syn/ Cu^2+ complex (Homo sapiens, UniProt P37840); test: IM-MS of the α-syn/Cu2+ complex with and without CLR01; settings: 9+ charge state
Outline: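 Copper-bound α-syn in 20 mM ammonium acetate, analysed with test compound at 1:3 molar ratio and without it. Mobility measured by quadrupole-IM-TOF: spray 1–2 kV, sampling cone 10–20 V, source offset 20 V. Data for each charge state extracted over the [M+nH]ⁿ⁺ peak.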

[3] = biological target: T1, α-syn (Homo sapiens, UniProt P37840); test: Native MS of α-syn/Cu2+/CLR01 solution, 1:1:3 molar ratio; assay type: binding
Outline: (§2)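 Protein at 10–30 μM in 20 mM ammonium acetate, with ligand added to 10–50 μM. Electrosprayed at 1–2 kV on a 15T FT-ICR (capillary exit 100 V, deflector 200 V, funnel 90 V, skimmer 50 V). Spectra deconvolved. Percent binding calculated from intensities of unbound and ligand-bound peaks.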

[4] = biological target: α-syn/Mn^2+/CLR01 complex (Homo sapiens, UniProt P37840); test: ECD top-down FT-ICR MS of the α-syn/Mn2+/CLR01 complex; assay type: binding
Outline: as §1

[5] = biological target: T1, α-syn; test: IM-MS of α-syn with Mn2+ and CLR01
Outline: (§3)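 IM-MS on a quadrupole-IM-time-of-flight instrument: spray 1–2 kV, sampling cone 10–20 V, source offset 20 V. Spectra taken over the full m/z range, with each charge state extracted over its [M+nH]ⁿ⁺ peak. Ligand at 5x molar concentration for wild-type protein; metal-bound protein with ligand at a 1:3 molar ratio.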

[6] = biological target: T1, α-syn; test: Native MS of α-syn/Mn2+/CLR01 solution, 1:5:3 molar ratio; assay type: binding
Outline: as §2

[7] = biological target: T2, A30P α-syn (Homo sapiens, UniProt P37840, A30P); test: ECD top-down FT-ICR MS, binding site location on A30P α-syn; settings: A30P α-syn with 2 CLR01 molecules bound
Outline: (§4)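 Protein (10–30 μM) in 20 mM ammonium acetate with test compound at 10–50 μM. Native ESI on a 15T FT-ICR: spray 1–2 kV, capillary exit 100 V, deflector 200 V, funnel 90 V, skimmer 50 V. Complexes isolated with 5–20 m/z notch, then ECD (bias 1 V, pulse 10–50 ms). Fragments deconvoluted at S/N 2. c/z ions assigned at 5 ppm error, with ligand as unlocalized modification.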

[8] = biological target: T2, A30P α-syn; test: IM-MS of A30P α-syn/CLR01 complexes; settings: 8+ and 9+ charge states
Outline: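 WT and A30P α-syn (10–30 μM) in 20 mM ammonium acetate, with test compound at 5x molar excess. Read on a quadrupole-IM-TOF instrument: spray 1–2 kV, sampling cone 10–20 V, source offset 20 V. IM spectra taken over the full m/z range. Per-charge-state data extracted over the [M+nH]ⁿ⁺ peak.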

[9] = biological target: wildtype α-syn (Homo sapiens, UniProt P37840); test: ECD top-down FT-ICR MS, binding site location on WT α-syn; settings: 13+ charge state, α-syn bound with 2 CLR01 molecules
Outline: as §4

[10] = biological target: T3, WT α-syn (Homo sapiens, UniProt P37840); test: IM-MS of WT α-syn with CLR01
Outline: as §3

[11] = biological target: T2, A30P α-syn; test: Native MS of A30P α-syn with CLR01; assay type: binding; settings: native solution conditions
Outline: as §2

[12] = biological target: wild type α-syn, acetylated α-syn, and phosphorylated α-syn (Homo sapiens, UniProt P37840); test: Native MS of equimolar proteoform mixture with equimolar CLR01; assay type: binding; settings: equimolar ratio of CLR01
Outline: as §2

[13] = biological target: T3, WT α-syn; test: Native MS of WT α-syn with CLR01; assay type: binding
Outline: as §2

[14] = tested on: tau protein; settings: IM-MS; cited from earlier work
[15] = biological target: phosphorylated α-syn (Homo sapiens, UniProt P37840); test: IM-MS of phosphorylated α-syn with CLR01; settings: 9+ charge state
Outline: (§5)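 Acetylated (made as previously described) or phosphorylated α-syn in 20 mM ammonium acetate, mixed 1:1 molar with test compound. Ion mobility–MS run on a quadrupole-IM-TOF: spray 1–2 kV, sampling cone 10–20 V, source offset 20 V. Mobiligrams extracted per charge state over the [M+nH]ⁿ⁺ peak.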

[16] = biological target: acetylated α-syn (Homo sapiens, UniProt P37840); test: IM-MS of acetylated α-syn with CLR01; settings: 9+ charge state
Outline: as §5

[17] = biological target: T1, α-syn; settings: IM-MS; cited from earlier work

[Cu+2] [Cu^2+]
Cu2+ binding location [1]: N-terminus | ion mobiligram of Cu2+ bound α-syn versus WT form ([2]; no CLR01): early arriving ensembles significantly more abundant | α-syn bound by Cu2+ ([3]; 0 CLR01 molecules bound): 65% | number of copper binding events ([3]; 1:1:3 α-syn:Cu2+:CLR01): 1

[Mn+2] [Mn^2+]
Mn2+ binding location [4]: acidic C-terminal region | structural effect of Mn2+ binding ([5]; Mn2+ alone): only slightly compacts | number of Mn2+ binding events observed ([6]; 1:5:3 α-syn:Mn2+:CLR01): up to 5 | α-syn bound by Mn2+ ([6]; CLR01 not bound to the protein): 86%

CLR01
CLR01 binding location [7]: K10 and K12 with a possible additional site of binding at K21 | change of ion mobiligram on CLR01 binding [8]: early arriving ensembles increase in abundance | binding location of the second CLR01 molecule [9]: K12 with a secondary binding location at K21 | change of ion mobiligram on CLR01 binding ([10]; 9+ charge state, 1 CLR01 molecule bound): increase in abundance of the early arriving ensemble | change of ion mobiligram on CLR01 binding ([10]; higher charge states such as 12+): do not show significant shifts | change of ion mobiligram on CLR01 binding ([2]; α-syn/Cu2+ complex): further increases the abundance of the early arriving conformers | number of CLR01 molecules bound simultaneously with Cu2+ ([3]; 1:1:3 α-syn:Cu2+:CLR01): Up to 3 | α-syn bound by Cu2+ ([3]; 3 CLR01 molecules bound): 57% | number of CLR01 binding events observed [11]: up to 5 | total CLR01 bound to the protein [11]: 74% | number of CLR01 molecules that bind each proteoform [12]: up to 2 | CLR01 in solution bound to the protein ([13]; CLR01 at 5x molar concentration): 63% | number of CLR01 binding events observed ([13]; CLR01 at 5x molar concentration, deconvolved mass spectrum): up to 5 | Kd values for the fourth and fifth binding sites ([13]; WT α-syn titrated with CLR01, thought to bind nonspecifically): did not converge well | structural effect of binding on tau protein [14]: compacts the structure of tau protein | structural effect when CLR01 and Mn2+ both bind ([5]; CLR01 and Mn2+ bound): the structure of α-syn is compacted | change of ion mobiligram on CLR01 binding [15]: further increase in abundance of the early arriving ensembles | number of CLR01 binding events observed ([6]; 1:5:3 α-syn:Mn2+:CLR01): ≤ 4 | α-syn bound by Mn2+ ([6]; 1 CLR01 molecule bound): 89% | α-syn bound by Mn2+ ([6]; 2 CLR01 molecules bound): 92% | change of ion mobiligram on CLR01 binding [16]: increase in the abundance of early arriving ensembles

epigallocatechin-3-gallate [EGCG]
structural effect of binding on α-syn [17]: promotes compaction of α-syn structure
